Test results published in ChEMBL document CHEMBL3102794, “Discovery of 2-pyridineformamide thiosemicarbazones as potent antiausterity agents” (2014).
The source made the active and inactive calls. No cut-off for these calls is given here.

Legend:
[1] = Cytotoxicity against human PANC1 cells in nutrient-deprived medium after 24 hrs by WST-8 assay; format: functional, PANC-1
Outline: (§1)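 PANC-1 cells were seeded at 1.5 × 10^4/well and grown 24 h in DMEM at 37 °C, 5% CO2. They were washed with D-PBS, then exposed to serial dilutions in DMEM or NDM for 24 h, with control and blank wells. Viability was read by WST-8 (10% in DMEM, 3 h, A450), averaged over three wells: (test−blank)/(control−blank)×100.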

PANC-1 [2] = assay: Induction of apoptosis in human PANC1 cells in nutrient-deprived medium assessed as translocation of phosphatidylserine to external surface at 1 uM after 12 hrs by Annexin V-FITC/propidium iodide staining-based fluorescence microscopy; format: functional, cell-based
Caspase-3 (Homo sapiens) [3] = target: T1, Caspase-3 (Homo sapiens) (UniProt P42574); assay: Induction of caspase3 (unknown origin) cleavage after 4 hrs by Western blotting analysis in presence of nutrient-deprived medium
T1 sequence (whole entry): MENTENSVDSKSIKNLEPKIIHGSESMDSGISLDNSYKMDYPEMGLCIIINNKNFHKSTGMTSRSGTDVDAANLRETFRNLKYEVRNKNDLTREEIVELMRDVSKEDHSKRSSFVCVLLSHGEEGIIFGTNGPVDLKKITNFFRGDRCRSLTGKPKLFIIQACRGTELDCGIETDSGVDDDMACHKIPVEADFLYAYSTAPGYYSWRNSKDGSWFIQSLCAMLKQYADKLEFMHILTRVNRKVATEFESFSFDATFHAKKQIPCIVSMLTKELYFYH
Outline: (§2)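 Proteins were separated by SDS-PAGE (0.1% SDS) and transferred to PVDF. Membranes were blocked, washed in PBS with 0.1% polysorbate 20, and incubated overnight at room temperature with primary antibodies. HRP-conjugated secondary antibody was applied for 45 min at room temperature, and bands were detected by enhanced chemiluminescence.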

Caspase-3 (Homo sapiens) [4] = target: T1, Caspase-3 (Homo sapiens); assay: Induction of caspase3 (unknown origin) cleavage after 4 hrs by Western blotting analysis in presence of DMEM; outline: as §2
Homo sapiens [5] = species: Homo sapiens; assay: Inhibition of AKT (unknown origin) phosphorylation at T308 at 1 to 100 uM after 4 hrs by Western blotting analysis in presence of nutrient-deprived medium; outline: as §2
Homo sapiens [6] = species: Homo sapiens; assay: Inhibition of AKT (unknown origin) phosphorylation at S437 at 1 to 100 uM after 4 hrs by Western blotting analysis in presence of nutrient-deprived medium; outline: as §2
Homo sapiens [7] = species: Homo sapiens; assay: Inhibition of AKT (unknown origin) phosphorylation at S437 at 100 uM after 4 hrs by Western blotting analysis in presence of DMEM; outline: as §2
Homo sapiens [8] = species: Homo sapiens; assay: Inhibition of AKT (unknown origin) phosphorylation at T308 at 100 uM after 4 hrs by Western blotting analysis in presence of DMEM; outline: as §2
PANC-1 [9] = assay: Induction of apoptosis in human PANC1 cells in nutrient-deprived medium assessed as disruption of cell organelles at 1 uM after 24 hrs by phase contrast microscopy relative to control; format: functional, cell-based
Outline: (§3)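 Cells were seeded at 1 × 10^6 per 60 mm dish and allowed to attach for 24 h. They were washed twice and treated with 1 µM in DMEM or NDM for 24 h. EB/AO dye mixture (100 µg/ml each, in PBS) was added, and cells were imaged in fluorescent and phase-contrast modes at 40× objective. AO marks viable cells green; EB marks late apoptotic/necrotic cells red.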

PANC-1 [10] = assay: Induction of apoptosis in human PANC1 cells in nutrient-deprived medium assessed as rupture of cell membrane at 1 uM after 24 hrs by phase contrast microscopy relative to control; format: functional, cell-based; outline: as §3
PANC-1 [11] = assay: Induction of apoptosis in human PANC1 cells in nutrient-deprived medium assessed as cell swelling at 1 uM after 24 hrs by phase contrast microscopy relative to control; format: functional, cell-based; outline: as §3
PANC-1 [12] = assay: Induction of apoptosis in human PANC1 cells in nutrient-deprived medium assessed as late apoptotic and necrotic cells at 1 uM after 24 hrs by ethidium bromide/acridine orange staining-based fluorescence microscopy relative to control; format: functional, cell-based; outline: as §3
PANC-1 [13] = assay: Cytotoxicity against human PANC1 cells after 24 hrs by WST-8 assay in presence of DMEM; format: functional, cell-based; outline: as §1
PANC-1 [14] = assay: Ratio of arctigenin PC50 to compound PC50 for human PANC1 cells; format: functional

Row | SMILES | PC50 [1] [µM] | also measured
1 | CC(=O)O[C@H]1C(=O)[C@@]2(C)[C@H]([C@H](OC(=O)c3ccccc3)[C@]3(O)C[C@H](OC(=O)[C@H](O)[C@@H](NC(=O)c4ccccc4)c4ccccc4)C(C)=C1C3(C)C)[C@]1(OC(C)=O)CO[C@@H]1C[C@@H]2O [PACLITAXEL] | >200 | –
2 | COc1cc(C[C@H]2C(=O)OC[C@@H]2Cc2ccc(OC)c(OC)c2)ccc1O [ARCTIGENIN] | 0.85 | –
3 | N/C(=N\NC(=S)N1CCN(c2ccccn2)CC1)c1ccccn1 | 0.78 | Activity (PANC-1 [2]): Active; Activity (Caspase-3 (Homo sapiens) [3]): Dose-dependent effect; Activity (Caspase-3 (Homo sapiens) [4]): Dose-dependent effect; inhibition (Homo sapiens [5]): inactive; inhibition (Homo sapiens [6]): inactive; inhibition (Homo sapiens [7]): inactive; inhibition (Homo sapiens [8]): inactive; Activity (PANC-1 [9]): Active; Activity (PANC-1 [10]): Active; Activity (PANC-1 [11]): Active; Activity (PANC-1 [12]): Active
4 | Cc1ccnc(/C(N)=N/NC(=S)N2CCCCCC2)c1 | 1.7 | –
5 | Cc1ccnc(/C(N)=N/NC(=S)N2CCCCC2)c1 | 1.8 | –
6 | N/C(=N\NC(=S)N1CCCCC1)c1ccccn1 | 1.6 | –
7 | Cc1ccnc(/C(N)=N/NC(=S)N2CCSCC2)c1 | 1.9 | –
8 | N/C(=N\NC(=S)N1CCCC1)c1ccccn1 | 0.78 | –
9 | Nc1ccn([C@@H]2O[C@H](CO)[C@@H](O)C2(F)F)c(=O)n1 [GEMCITABINE] | >200 | Activity (PANC-1 [13]): inactive
10 | Cc1ccnc(/C(N)=N/NC(=S)N2CCCC2)c1 | 0.37 | Ratio (PANC-1 [14]): 2
11 | N/C(=N\NC(=S)N1CCOCC1)c1ccccn1 | 1.6 | –
12 | Cc1ccnc(/C(N)=N/NC(=S)N2CCOCC2)c1 | 1.8 | –
13 | Cc1ccnc(/C(N)=N/NC(=S)N2CCN(c3ccccn3)CC2)c1 | 0.68 | –
14 | N/C(=N\NC(=S)N1CCSCC1)c1ccccn1 | 1.9 | –
15 | N/C(=N\NC(=S)N1CCCCCC1)c1ccccn1 | 1.4 | –
